# Published values of several laboratories.
# Each line is one published result; the experiments were not run side by side.
# Observed: metabolic stability
# Host: human
# Sample: liver microsomes
Compound,concentration,time,pH,compound remaining [%]
CC(C)NCC(O)COc1cccc2ccccc12 (centres unmarked),1 µM,30 min,,63
O=C(CCCO)N1N=C(c2c(-c3ccc(Cl)cc3)c3ccccc3[nH]c2=O)CC1c1ccc(Cl)cc1 (centres unmarked),1 µM,20 min,pH 7.4,31
Nc1nc(-c2cccc(NC(=O)Nc3cccc(-c4c[nH]c(N)n4)c3)c2)c[nH]1,5 µM,1 h,pH 7.4,> 80
CC[C@H](NC(=O)[C@H](CS(=O)(=O)CC1CC1)N[C@@H](c1ccc(F)cc1)C(F)(F)F)C(=O)C(=O)NC1CC1,,1 h,,93
Nc1nc(-c2ccc(NC(=O)Nc3cccc(-c4c[nH]c(N)n4)c3F)cc2F)c[nH]1,5 µM,1 h,pH 7.4,> 80
Cc1cn(-c2ccc(-c3csc(Nc4c5c(nn4C)CCCC5)n3)cc2)cn1,1 µM,30 min,,55
CS(=O)(=O)c1ccc(-c2cnc(N)c(-c3ccc(C(F)(F)F)nc3)c2)cc1,1 µM,30 min,,92
O=C(Nc1ccc(S(=O)(=O)N2CCC(Cl)CC2)cc1)c1ccc([N+](=O)[O-])o1,1 µM,1 h,pH 7.4,0.49
